Assay outcomes (PubChem)
In the library only some 5% were active in any assay of this set; here they are far more common.
T cruzi inh = T. cruzi replication inhibition. inhibition, % (test concentration not listed). T. cruzi beta-gal in NIH3T3, luminescence, 90 h. hit rate 1.4% among 300,000. AID 1885;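 active = mean inhibition across valid replicates above about 55%, limit read from the data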;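 also: signal also drops with host cell toxicity which is not excluded here; 0% = plate median of DMSO wells and 100% = zero luminescence signal; higher percent means less beta-gal luminescence so fewer parasites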
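Material: NIH/3T3 host cells with β-galactosidase reporter T. cruzi; Input: 5,000 host fibroblasts per well; Medium: DMEM, 2% fetal bovine serum; Compound: 50 nL DMSO compound solution per well; Schedule: 3 h host attachment, then at least 90 h co-culture; Detection: luminescent β-galactosidase signal after 60 min lysis.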
Beta cell apopt = beta cell apoptosis inhibition; protection from apoptosis, % (no concentration beside the values); INS-1E cytokine-induced death, ATP luminescence, 48 h; percent of positive-control rescue, neutral wells zero; AID 435005; hit rate 0.8% among 300,000;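 active = Every replicate reaches about 75%, or at least half do and their mean reaches it too, limit read from the data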;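 also: 0% = cytokine-treated negative control wells and 100% = positive control rescue; higher means more ATP so stronger rescue from cytokine killing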
XBP1 UPR activ = adaptive UPR (XBP1) activation; CHO-XBP1 luciferase reporter, IRE1-XBP1 UPR activation, luminescence; percent of tunicamycin response, DMSO as zero; activation, % at 20 µM; hit rate 0.33% among 330,000; AID 463104;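 active = versus positive control, 20 µM dose yields 30% or more activation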;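 also: 100% = tunicamycin at 10 µg/mL and 0% = DMSO only wells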
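Material: CHO-XBP1 cells stably carrying IRE1-XBP1-driven luciferase reporter / Amount: 1000 cells per well / Compound: 20 µM, 1% DMSO / Times: 6 h treatment, 37 °C / Detection: luciferase luminescence / Measure: % activation of reporter signal versus tunicamycin and DMSO controls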
CSC inhib = blocks cancer stem cells | cancer stem cell-like cells viability, luminescence | inhibition, % at 7.5 µM | AID 2717 | hit rate 1.1% among 300,000; in the data active = inhibition above about 75%; tested in HMLE shEcad cells
Mdm2-MdmX inh = inhibitors of human Mdm2/MdmX interaction. O15151+Q00987. SaOS-2 split-luciferase Mdm2/MdmX complementation, luminescence. inhibition, % at 8 µM. hit rate 3% among 330,000. AID 485346;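 active = inhibition of at least 50% at 8 µM in the primary screen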
Target sequence (O15151 whole entry, looked up): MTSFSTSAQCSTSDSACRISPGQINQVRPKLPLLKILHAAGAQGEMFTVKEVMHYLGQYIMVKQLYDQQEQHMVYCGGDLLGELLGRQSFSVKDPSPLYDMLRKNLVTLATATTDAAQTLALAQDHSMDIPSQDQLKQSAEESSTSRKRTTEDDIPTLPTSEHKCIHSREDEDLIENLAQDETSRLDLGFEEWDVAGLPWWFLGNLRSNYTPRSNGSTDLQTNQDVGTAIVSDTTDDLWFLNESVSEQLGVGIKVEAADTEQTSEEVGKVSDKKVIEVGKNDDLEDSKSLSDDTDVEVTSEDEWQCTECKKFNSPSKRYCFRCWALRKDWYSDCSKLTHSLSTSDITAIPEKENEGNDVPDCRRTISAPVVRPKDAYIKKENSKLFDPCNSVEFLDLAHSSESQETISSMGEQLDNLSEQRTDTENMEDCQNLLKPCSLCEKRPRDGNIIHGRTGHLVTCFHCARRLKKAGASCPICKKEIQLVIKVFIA
Target sequence (Q00987 whole entry, looked up): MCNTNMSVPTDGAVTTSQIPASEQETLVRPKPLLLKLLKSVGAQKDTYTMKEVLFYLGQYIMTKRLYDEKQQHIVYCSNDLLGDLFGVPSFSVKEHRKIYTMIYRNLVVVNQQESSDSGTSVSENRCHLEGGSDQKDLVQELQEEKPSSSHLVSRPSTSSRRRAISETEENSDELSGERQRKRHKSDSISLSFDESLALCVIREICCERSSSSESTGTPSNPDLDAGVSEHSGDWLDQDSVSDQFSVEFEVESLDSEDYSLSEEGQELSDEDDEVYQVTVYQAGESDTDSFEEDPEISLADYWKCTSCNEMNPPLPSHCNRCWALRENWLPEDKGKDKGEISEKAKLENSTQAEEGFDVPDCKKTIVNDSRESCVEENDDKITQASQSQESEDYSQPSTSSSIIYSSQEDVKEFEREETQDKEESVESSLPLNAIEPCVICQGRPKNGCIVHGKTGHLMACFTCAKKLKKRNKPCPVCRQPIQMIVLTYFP
CHOP UPR activ = activators of apoptotic arm of unfolded protein response (CHOP). CHO-CHOP luciferase reporter, UPR activation, luminescence; percent of tunicamycin response over DMSO baseline. AID 449763. activation, % at 10 µM. hit rate 0.34% among 330,000;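 active = at 10 µM dose, activation of 40% or more, normalized to positive control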;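 also: 100% = tunicamycin at 10 µg/mL and 0% = DMSO alone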
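Test system: CHO CHOP reporter cells. Input: 500 CHO-CHOP cells per well. Medium: F12 with 10% FBS. Technique: luciferase luminescence. Measure: percent activation relative to tunicamycin control. Dosing: 10 µM compound, 0.5% DMSO. Timing: 16-18 h cell attachment, then 6 h compound exposure, 37 °C.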
Mdm2-MdmX conf = human Mdm2/MdmX binding inhibition, confirmed. shares compounds with Mdm2-MdmX inh. luminescent assay. inhibition, % at 8 µM. hit rate 55% among 10,000. AID 489028; in the data active = inhibition above about 40%
FLuc counter = inhibits full-length luciferase, flagging false Mdm2/MdmX hits. shares compounds with Mdm2-MdmX inh. SaOS-2 full-length luciferase counterscreen, luminescence. inhibition, % at 8 µM. hit rate 77% among 6,200;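 active = mean inhibition at 8 µM reaching about 37%, which flags the compound as non-specific, limit read from the data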;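 also: p53-null SaOS-2 cells with luciferase driven by a doxycycline-inducible promoter; compound on cells about two nights before reading with doxycycline added after day one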
An asterisk follows results filed as active; ? = inconclusive; . = no result shown.

SMILES | T cruzi inh | Beta cell apopt | XBP1 UPR activ | CSC inhib | Mdm2-MdmX inh | CHOP UPR activ | Mdm2-MdmX conf | others
Cc1n[nH]c(=S)n1/N=C/c1ccc(-c2ccc(Cl)cc2)o1 | -13 | 1 | 3 | 12 | 94* | 3 | -3
N#Cc1c(N)n(CCCN2CCOCC2)c2nc3ccccc3nc12 | . | 1 | -2 | -10 | -1 | -2 | .
O=C1c2ccccc2S(=O)(=O)N1Cc1nc2ccccc2s1 | -17 | -3 | -11 | -2 | 90* | -6 | 87* | FLuc counter=33
COc1ccc(NC(=O)c2cc(-c3ccccc3)nc3c2c(C)nn3-c2ccccc2)c(OC)c1 | 34 | 15 | -2 | -9 | 54* | 3 | 9
COc1cccc(C(C[N+](=O)[O-])c2c(C)[nH]n(-c3ccccc3)c2=O)c1 (stereo not drawn) | -2 | 6 | -10 | -12 | 65* | -11 | 25
Cc1ncc(CO)c2c1Oc1nc(-c3ccccc3)nc(SCC(=O)N3CCCCC3)c1C2 | 13 | 11 | 2 | -13 | 63* | 6 | 38 | FLuc counter=53*
Cc1ccc(O)c(NC(=O)c2cc3nc4c(c(C(F)(F)F)n3n2)CCc2ccccc2-4)c1 | -5 | -1 | 12 | -1 | 80* | 1 | 32 | FLuc counter=80*
CCO[C@@H]1OC(C(=O)NCc2nc3ccccc3[nH]2)=C[C@H](C(C)(C)C)[C@H]1CCCO | 9 | 18 | 17 | -5 | 54* | -3 | 50* | FLuc counter=95*
COc1ccc(-c2c[n+]3c(n2-c2ccc(C)cc2)CCCCC3)cc1 | 60* | 127* | -2 | 16 | 62* | 2 | 40* | FLuc counter=49*
Cc1c(NC(=O)CNCc2ccc3c(c2)OCO3)c(=O)n(-c2ccccc2)n1C | 12 | 0 | -4 | 10 | -2 | -1 | .
Cc1cnc(C(=O)OCc2cc(=O)n3c(C)cccc3n2)cn1 | . | -4 | 2 | 0 | -3 | 1 | .
Cc1ccc(CNC(=O)C2CCCCC2C(=O)O)cc1 (stereo not drawn) | -3 | -6 | 0 | -4 | -1 | 4 | .
Cc1cccc(CS(=O)(=O)c2ncc(Cl)c(C(=O)NCc3ccc4c(c3)OCO4)n2)c1 | -14 | 24 | -7 | -17 | 60* | 28 | 64* | FLuc counter=16
OC(CN1CCN(Cc2ccccc2)CC1)c1ccccc1 (stereo not drawn) | 38 | 1 | 4 | -2 | -9 | -1 | .
COC(=O)CCCCCNc1ccc(C(=O)OC)cc1N | -17 | 5 | -1 | 7 | -15 | -2 | .
CCC1=C(OC(=O)N(CC)CC)N2C(=O)OC(=NCCc3c[nH]c4ccccc34)[C@]2(C)[C@H]2C1=CC[C@H]1C(=O)N(C)C(=O)[C@H]12 | -5 | 2 | -3 | -1 | 17 | -1 | .
O=C(/C=C/c1cccc(Cl)c1)c1ccc([N+](=O)[O-])o1 | 52 | 135* | -8 | ? | 100* | 6 | 100* | FLuc counter=51*
COC(=O)c1cc(NC(=O)CSC2=NCCS2)cc(C(=O)OC)c1 | -14 | -4 | -3 | -9 | 21 | -1 | .
c1ccc(CSc2ccc(-c3cccnc3)nn2)cc1 | -8 | 0 | 1 | -1 | -78 | 3 | .
Cc1cc(C)cc(NC(=O)CCn2c(=O)c3cccn3c3ccccc32)c1 | -20 | 3 | -1 | -3 | 56* | 0 | 50* | FLuc counter=52*
Cn1c2ccccc2c(=O)c2c(=O)n(C3CCCCC3)c(-c3cccs3)nc21 | ? | 42 | 17 | 50 | 59* | -1 | 69* | FLuc counter=63*
COC(=O)Cn1c(=O)c(C(=O)CCl)c(N)n(Cc2ccccc2)c1=O | ? | -15 | -4 | 11 | 75* | 7 | 48* | FLuc counter=70*
Cc1cccc(S(=O)(=O)c2c(N)n(/N=C/c3ccccc3)c3nc4ccccc4nc23)c1 | 31 | 10 | -3 | 14 | 39 | 4 | .
C=CCn1c(C)cc(C(=O)Cn2ncc(Cl)c(Cl)c2=O)c1C | -26 | -8 | . | 6 | . | . | .
COC(=O)c1cc(-c2ccc(Br)cc2)c2c(=O)n(C)c(=O)n(C)c2n1 | -12 | 2 | -2 | 9 | 72* | 1 | 4
SMILES | T cruzi inh | Beta cell apopt | XBP1 UPR activ | CSC inhib | Mdm2-MdmX inh | CHOP UPR activ | Mdm2-MdmX conf | others
COc1ccc(N2CC(C(=O)N/N=C/c3ccc([N+](=O)[O-])cc3)CC2=O)cc1 (stereo not drawn) | 6 | 7 | 1 | 19 | -5 | 0 | .
C=CCn1c(SCC(=O)Nc2cc(C)on2)nc2sc3c(c2c1=O)CCCC3 | . | 13 | -1 | . | 61* | -1 | 33
COc1cc(C(O)P(=O)(OCCC(C)C)c2ccc(N(C)C)cc2)cc(OC)c1OC (stereo not drawn) | -5 | 8 | -4 | -3 | 14 | 0 | .
COc1ccc2nc(C)cc(SCC(=O)N/N=C/c3ccc(O)cc3O)c2c1 | -2 | 77* | -4 | 104* | 55* | -1 | 79* | FLuc counter=37*
Cc1ccccc1-c1nnc(-c2ccc(Cl)cc2)o1 | 8 | -2 | 1 | 3 | -106 | 6 | .
Cc1cc(C(=O)N/N=C/c2ccc(OCc3ccccc3)cc2)c(C)o1 | 9 | -3 | 0 | 66 | 23 | 1 | .
Cc1cc(C)cc(NC(=O)NCC2CCN(Cc3cc(C)ccc3C)CC2)c1 | 13 | 1 | 4 | 2 | 50* | 1 | 36
COCCn1c(C)cc(C2=NNC(=Nc3ccc(Cl)cc3Cl)SC2)c1C | 1 | 0 | 0 | -2 | 29 | 0 | .
CCn1c(COc2ccccc2Cl)nnc1SCC(=O)Nc1ncccc1C | -6 | -11 | -1 | 1 | 9 | 3 | .
Cn1c(SCC(=O)Nc2nccs2)nnc1-c1ccccn1 | -2 | -6 | -4 | -4 | 5 | -1 | .
COc1ccc(NC(=O)Cn2nnc(C(=O)Nc3ccc(F)c(Cl)c3)c2N)cc1OC | 6 | . | -3 | -5 | 66* | 2 | 31
COc1ccccc1NC(=O)c1ccc[n+]([O-])c1 | 0 | -3 | -2 | -1 | 15 | 1 | .
CCN1C(=O)c2cccc3c(NC(=O)c4ccc(OC)c(OC)c4)ccc1c23 | 8 | . | 4 | -1 | 54* | -1 | 24
COc1ccccc1NS(=O)(=O)c1cccc(NC(=O)Nc2ccc(Cl)cc2)c1 | 67* | 47 | 6 | . | 94* | 5 | 43* | FLuc counter=69*
O=C(Nc1cccnc1Cl)c1cc(-c2ccc(Cl)cc2)on1 | -9 | 2 | 22 | 0 | 54* | 16 | -2
CCOCCCNC(=O)Cn1nc(Cc2ccncc2)c2ccccc2c1=O | 0 | -1 | 0 | -25 | -4 | 2 | .
CCOC(=O)Cc1cc(=O)n(-c2nc3ccccc3s2)[nH]1 | 0 | -4 | 2 | 31 | 11 | -2 | .
CCOC(=O)c1c(NC(=O)c2ccc(C)cc2)sc2c1CC(C)(C)NC2(C)C | 32 | . | 7 | 12 | 93* | 2 | 47* | FLuc counter=96*
Cc1c(/C=N/NC(=O)c2cccs2)c2ccccc2n1Cc1ccccc1Cl | 7 | 9 | 2 | 37 | 72* | 4 | 65* | FLuc counter=90*
